Published values of several laboratories.
Lines come from different studies, so protocols differ.
Effect on: cell growth or viability

SMILES | cell line | technique | tested at | time | quantity | result
O=C(c1ccc(F)cc1)c1c[nH]c2ncc(-c3ccnc(N4CCOCC4)c3)cc12 | MRC5 | MTT | 10 µM | 48 h | viability | 89.4%
CCN1C(=O)SCC1C1(OC)CC2CC(CCC(C)C=CC=CCCC(C)=CC(=O)O2)O1 (stereo not drawn) | MDA-MB-231 | MTT |  | 72 h | IC50 | > 50000 nM
N.N.[Cl][Pt][Cl] | A-375 | SRB |  |  | EC50 | 1200 nM
C/C1=C/C(=O)O[C@@H]2C[C@@H](CC[C@H](C)/C=C\C=C\CC1)O[C@@](O)([C@@H]1CSC(=O)N1Cc1ccccc1)C2 | MDA-MB-231 | MTT |  | 72 h | IC50 | 2720 nM
O=C(O)CCn1cc(C(=O)c2ccc(F)cc2)c2cc(-c3ccc(N4CCNCC4)nc3)cnc21 | MRC5 | MTT | 10 µM | 48 h | viability | 77.7%
Cl.O[C@]12C=C(c3nccc4c3[nH]c3ccccc34)[C@@H]3CCN(CCCC/C=C\CC1)C[C@@]31C[C@@H]3/C=C\CCCCN3[C@H]12 | LLC-PK11 | neutral red |  | 48 h | IC50 | 0.69 µg/mL
[Cl-].[Cl-].[Co+2] | BEL-7404 | MTT |  | 48 h | IC50 | > 150000 nM
O=C(c1ccc(F)cc1)c1c[nH]c2ncc(-c3ccc(N4CCNCC4)nc3)cc12 | MRC5 | MTT | 10 µM | 48 h | viability | 89.4%
COc1cc2c(cc1OS(N)(=O)=O)CC[C@@H]1[C@@H]2CC[C@]2(C)[C@@H](OS(N)(=O)=O)CC[C@@H]12 | MDA-MB-231 |  |  |  | GI50 | 290 nM
CCCS(=O)(=O)Nc1ccc(F)c(C(=O)c2c[nH]c3ncc(Cl)cc23)c1F | A-375 |  |  |  | EC50 | 30 nM
C/C1=C/C(=O)O[C@@H]2C[C@@H](CC[C@H](C)/C=C\C=C\CC1)O[C@@](OCCc1ccccc1)([C@@H]1CSC(=O)N1)C2 | MDA-MB-231 | MTT |  | 72 h | IC50 | 2710 nM
C1COCCN1.COc1ccc(/C=C\c2cc(I)c(OC)c(I)c2)cc1OP(=O)(O)O | KM-20L2 | SRB |  | 48 h | GI50 | > 1 µg/mL
